Reference: ChEMBL document CHEMBL2407061, “Medicinal chemistry of dihydropyran-based medium ring macrolides related to aspergillides: selective inhibition of PI3Kα” (J Med Chem, 2013)
One block for each compound: values may come before it. Calls of active or inactive are those of the source. The calls are words filed in the database; no cut-off is given here.

Columns and labels:
[1] = system: PC-3; assay: Antiproliferative activtiy against human PC3 cells assessed as growth inhibition after 48 hrs by MTT assay; format: functional, cell-based; conditions: PC-3, 48 h
In short: (§1)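 15000 cells per well in 200µl medium, exposed to a range of concentrations for 48 h (compounds in DMSO, diluted in complete medium). MTT (20µl of 2.5 mg/ml) added for 2 h at 37°C, formazan dissolved in DMSO, OD read at 570 nm. Viability = OD test/OD control ×100. IC50 taken from the concentration–survival curve after blank subtraction.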

[2] = system: A-375; assay: Antiproliferative activtiy against human A375 cells assessed as growth inhibition after 48 hrs by MTT assay; format: functional, cell-based; conditions: A-375, 48 h; in short: as §1
[3] = system: HL-60; assay: Antiproliferative activtiy against human HL60 cells assessed as growth inhibition after 48 hrs by MTT assay; format: functional, cell-based; conditions: HL-60, 48 h; in short: as §1
[4] = molecular target: Phosphatidylinositol 4,5-bisphosphate 3-kinase catalytic subunit alpha isoform (Homo sapiens) (UniProt P42336); assay: Inhibition of PI3K p110 alpha in human HL60 cells assessed as inhibition of AKT phosphorylation at AKT S473 by Western blotting analysis; format: cell-based; conditions: HL-60
Phosphatidylinositol 4,5-bisphosphate 3-kinase catalytic subunit alpha isoform (Homo sapiens), sequence (P42336 whole entry, canonical isoform): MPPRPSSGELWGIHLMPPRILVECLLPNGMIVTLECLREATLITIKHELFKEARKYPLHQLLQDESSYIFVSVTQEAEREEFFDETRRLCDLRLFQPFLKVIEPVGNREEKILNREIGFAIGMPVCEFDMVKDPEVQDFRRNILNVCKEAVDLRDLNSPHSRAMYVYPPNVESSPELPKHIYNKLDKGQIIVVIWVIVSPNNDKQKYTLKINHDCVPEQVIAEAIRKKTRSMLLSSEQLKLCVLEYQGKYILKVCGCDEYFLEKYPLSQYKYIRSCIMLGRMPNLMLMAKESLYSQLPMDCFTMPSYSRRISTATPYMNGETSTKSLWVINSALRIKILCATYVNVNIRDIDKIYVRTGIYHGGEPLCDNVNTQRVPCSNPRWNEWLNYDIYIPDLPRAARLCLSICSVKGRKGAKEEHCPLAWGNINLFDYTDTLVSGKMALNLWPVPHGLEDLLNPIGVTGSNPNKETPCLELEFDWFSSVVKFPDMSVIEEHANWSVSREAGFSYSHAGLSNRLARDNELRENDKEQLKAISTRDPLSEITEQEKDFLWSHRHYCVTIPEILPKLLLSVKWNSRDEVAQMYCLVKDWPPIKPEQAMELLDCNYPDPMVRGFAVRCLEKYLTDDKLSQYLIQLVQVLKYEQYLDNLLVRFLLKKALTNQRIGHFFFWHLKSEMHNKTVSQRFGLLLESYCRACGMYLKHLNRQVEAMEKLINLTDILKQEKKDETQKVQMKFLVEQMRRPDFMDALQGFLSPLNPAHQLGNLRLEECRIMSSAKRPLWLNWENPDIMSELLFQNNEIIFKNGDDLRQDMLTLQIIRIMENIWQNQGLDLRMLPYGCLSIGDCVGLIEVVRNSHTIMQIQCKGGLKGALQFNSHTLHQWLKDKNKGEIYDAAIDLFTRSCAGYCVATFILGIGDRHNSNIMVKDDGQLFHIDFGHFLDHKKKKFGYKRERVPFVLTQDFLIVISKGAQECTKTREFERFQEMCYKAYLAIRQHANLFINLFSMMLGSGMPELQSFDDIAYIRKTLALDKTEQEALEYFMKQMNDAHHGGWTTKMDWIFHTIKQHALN
In short: (§2)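 Treated and untreated HL-60 cells spun at 400g at 4°C, washed in PBS and lysed in RIPA buffer for whole-cell lysate. 60 µg protein per lane run on SDS-PAGE and probed with primary antibodies. ECL chemiluminescence detection, with β-actin as the loading control.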

[5] = Cytotoxicity against human FR2 cells after 48 hrs by MTT assay; format: cell-based; conditions: FR2, 48 h; in short: as §1
[6] = system: HL-60; assay: Induction of apoptosis in human HL60 cells assessed as early apoptotic cells at 5 uM after 6 hrs by Annexine V/propidium iodide staining-based FACS flow cytometry analysis (reference value: 4%); format: functional
[7] = system: HL-60; assay: Induction of apoptosis in human HL60 cells assessed as early apoptotic cells at 20 uM after 6 hrs by Annexine V/propidium iodide staining-based FACS flow cytometry analysis (reference value: 4%); format: functional
[8] = molecular target: Phosphatidylinositol 4,5-bisphosphate 3-kinase catalytic subunit alpha isoform (Homo sapiens) (UniProt P42336); assay: Inhibition of PI3K p110 alpha in human HL60 cells assessed as effect on total AKT level by Western blotting analysis; format: cell-based; conditions: HL-60; in short: as §2
[9] = system: HL-60; assay: Inhibition of human ERK 1/2 expression in human HL60 cells by Western blotting analysis; format: functional, cell-based; in short: as §2
[10] = molecular target: Phosphatidylinositol 4,5-bisphosphate 3-kinase catalytic subunit alpha isoform (Homo sapiens) (UniProt P42336); assay: Inhibition of PI3K p110 alpha in human HL60 cells assessed as caspase 3 clevage by Western blotting analysis; format: cell-based; conditions: HL-60; in short: as §2
[11] = system: HL-60; assay: Induction of apoptosis in human HL60 cells assessed as mitochondrial membrane potential loss at 5 uM after 6 hrs by RH 123 staining-based flow cytometer analysis (reference value: 6%); format: functional
In short: (§3)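 1×10^6 HL-60 cells in 12-well plates, exposed to 5, 10 or 20 µM for 6 h. Rhodamine 123 added 30 min before the end. Cells collected at 400 g, washed once in PBS, and fluorescence read in the FL-1 channel of a flow cytometer.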

[12] = system: HL-60; assay: Induction of apoptosis in human HL60 cells assessed as blebbing and shrinkage of cells at 5 to 20 uM after 6 hrs by phase contrast microscopy
[13] = system: HL-60; assay: Induction of apoptosis in human HL60 cells assessed as mitochondrial membrane potential loss after 6 hrs by RH 123 staining-based flow cytometer analysis; format: functional, cell-based; in short: as §3
[14] = system: HL-60; assay: Induction of apoptosis in human HL60 cells assessed as early apoptotic cells at 10 uM after 6 hrs by Annexine V/propidium iodide staining-based FACS flow cytometry analysis (reference value: 4%); format: functional
[15] = system: HL-60; assay: Induction of apoptosis in human HL60 cells assessed as mitochondrial membrane potential loss at 20 uM after 6 hrs by RH 123 staining-based flow cytometer analysis (reference value: 6%); format: functional; in short: as §3
[16] = molecular target: Phosphatidylinositol 4,5-bisphosphate 3-kinase catalytic subunit alpha isoform (Homo sapiens) (UniProt P42336); assay: Inhibition of PI3K p110 alpha in human HL60 cells assessed as PARP 1 clevage by Western blotting analysis; format: cell-based; conditions: HL-60; in short: as §2
[17] = system: HL-60; assay: Induction of apoptosis in human HL60 cells assessed as late apoptotic cells at 10 uM after 6 hrs by Annexine V/propidium iodide staining-based FACS flow cytometry analysis (reference value: 2%); format: functional
[18] = system: HL-60; assay: Cell cycle arrest in human HL60 cells assessed as accumulation at G0/G1 phase at 5 uM after 6 hrs using by propidium iodide staining by FACS analysis (reference value: 6%); format: functional
[19] = molecular target: Phosphatidylinositol 4,5-bisphosphate 3-kinase catalytic subunit alpha isoform (Homo sapiens) (UniProt P42336); assay: Inhibition of PI3K p110 alpha in human HL60 cells assessed as inhibition of mTOR phosphorylation by Western blotting analysis; format: cell-based; conditions: HL-60; in short: as §2
[20] = system: HL-60; assay: Cell cycle arrest in human HL60 cells assessed as accumulation at G0/G1 phase at 10 uM after 6 hrs using by propidium iodide staining by FACS analysis (reference value: 6%); format: functional
[21] = system: HL-60; assay: Induction of apoptosis in human HL60 cells assessed as change in cell morphology after 6 hrs
[22] = system: HL-60; assay: Induction of apoptosis in human HL60 cells assessed as late apoptotic cells at 20 uM after 6 hrs by Annexine V/propidium iodide staining-based FACS flow cytometry analysis (reference value: 2%); format: functional
[23] = system: HL-60; assay: Induction of apoptosis in human HL60 cells assessed as decrease in expression of cytochrome c in mitochondrial fraction after 6 hrs by Western blot analysis; format: functional, cell-based
In short: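 4×10^6 HL-60 cells treated for 6 h. Cytosolic fraction from a 2 min digitonin lysis then 12000g spin; mitochondrial fraction lysed in RIPA. Cytochrome c detected by western blot, with COX IV as the mitochondrial loading control and β-actin as the cytosolic loading control.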

[24] = system: HL-60; assay: Induction of apoptosis in human HL60 cells assessed as mitochondrial membrane potential loss at 10 uM after 6 hrs by RH 123 staining-based flow cytometer analysis (reference value: 6%); format: functional; in short: as §3
[25] = molecular target: Phosphatidylinositol 4,5-bisphosphate 3-kinase catalytic subunit alpha isoform (Homo sapiens) (UniProt P42336); assay: Inhibition of PI3K p110 alpha in human HL60 cells assessed as inhibition of GSK3 beta phosphorylation by Western blotting analysis; format: cell-based; conditions: HL-60; in short: as §2
[26] = system: HL-60; assay: Induction of apoptosis in human HL60 cells assessed as late apoptotic cells at 5 uM after 6 hrs by Annexine V/propidium iodide staining-based FACS flow cytometry analysis (reference value: 2%); format: functional
[27] = system: HL-60; assay: Cell cycle arrest in human HL60 cells assessed as accumulation at G0/G1 phase at 20 uM after 6 hrs using by propidium iodide staining by FACS analysis (reference value: 6%); format: functional
[28] = molecular target: Phosphatidylinositol 4,5-bisphosphate 3-kinase catalytic subunit alpha isoform (Homo sapiens) (UniProt P42336); assay: Inhibition of PI3K p110 alpha in human HL60 cells by Western blotting analysis; format: cell-based; conditions: HL-60; in short: as §2
[29] = molecular target: Phosphatidylinositol 4,5-bisphosphate 3-kinase catalytic subunit alpha isoform (Homo sapiens) (UniProt P42336); assay: Inhibition of PI3K p110 alpha in human HL60 cells assessed as inhibition of AKT phosphorylation at T308 by Western blotting analysis; format: cell-based; conditions: HL-60; in short: as §2
[30] = system: HL-60; assay: Induction of apoptosis in human HL60 cells assessed as change in nuclear morphology at 5 to 20 uM after 6 hrs by Hoechst 33258 staining-based inverted fluorescence analysis; format: functional, cell-based
In short: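 HL-60 cells exposed for 6 h. Spun at 400 g, washed twice in PBS, stained 30 min at room temperature under subdued light with Hoechst 33258 (10 µg/ml in citrate/phosphate buffer with 0.05% Tween 20). Mounted in PBS:glycerol 1:1 and viewed by UV-excitation fluorescence microscopy for nuclear changes and apoptotic bodies.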

IC50 [1]: 35.8 µM | IC50 [2]: 20.8 µM | IC50 [3]: 40.2 µM
Compound: O=C1C[C@@H]2O[C@@H](C=C[C@@H]2O)C/C=C\C[C@H](c2ccc(F)cc2)O1

IC50 [1]: 78 µM | IC50 [2]: 57 µM | IC50 [3]: 69.7 µM
Compound: CCO[C@H]1C=C[C@H]2C/C=C\CC[C@H](C)OC(=O)C[C@@H]1O2

IC50 [1]: 2.23 µM | IC50 [2]: 4.76 µM | IC50 [3]: 8.83 µM
Compound: COc1ccc(CO[C@H]2C=C[C@H]3C/C=C\C[C@H](c4ccc(F)cc4)OC(=O)C[C@@H]2O3)cc1

IC50 [3]: 32.8 µM
Compound: C[C@H]1CCC/C=C/[C@H]2CC[C@H](O)[C@H](CC(=O)O1)O2

IC50 [1]: 21.5 µM | IC50 [2]: 50 µM | IC50 [3]: 30.9 µM
Compound: O=C1C[C@@H]2O[C@@H](C=C[C@@H]2O)C/C=C\C[C@H](c2ccc3ccccc3c2)O1

IC50 [1]: 45.4 µM | IC50 [2]: > 100 µM | IC50 [3]: 10.2 µM
Compound: COc1ccc(CO[C@H]2C=C[C@H]3C/C=C\C[C@H](c4ccc5ccccc5c4)OC(=O)C[C@@H]2O3)cc1

IC50 [3]: 81.2 µM
Compound: C[C@H]1CCC/C=C/[C@H]2CC[C@H](O)[C@@H](CC(=O)O1)O2

IC50 [1]: 56 µM | IC50 [2]: 62.7 µM | IC50 [3]: 69.9 µM
Compound: CCO[C@H]1C=C[C@H]2C/C=C\C[C@H](c3ccc(OC)cc3)OC(=O)C[C@@H]1O2

inhibition [4]: Active | IC50 [1]: 7.36 µM | inhibition [8]: inactive | inhibition [10]: Dose-dependent effect | inhibition [16]: Dose-dependent effect | IC50 [2]: 9.64 µM | inhibition [19]: Active | inhibition [25]: Active | inhibition [28]: Active | inhibition [29]: Active | IC50 [3]: 1.1 µM
Compound: CO[C@H]1C=C[C@H]2C/C=C\C[C@H](c3ccc(-c4ccccc4C(F)(F)F)cc3)OC(=O)C[C@@H]1O2
IC50 [5]: ≥ 100 µM | Activity [6]: 25% | Activity [7]: 37% | inhibition [9]: inactive | Activity [11]: 21% | Activity [12]: Active | Activity [13]: Dose-dependent effect | Activity [14]: 32% | Activity [15]: 62% | Activity [17]: 4% | Activity [18]: 24% | Activity [20]: 30% | Activity [21]: Dose-dependent effect | Activity [22]: 4% | Activity [23]: Active | Activity [24]: 36% | Activity [26]: 3% | Activity [27]: 37% | Activity [30]: Dose-dependent effect

IC50 [1]: 9.16 µM | IC50 [2]: 4.9 µM | IC50 [3]: 5.7 µM
Compound: CCO[C@H]1C=C[C@H]2C/C=C\C[C@H](c3ccc(Cl)cc3)OC(=O)C[C@@H]1O2

IC50 [1]: 15.8 µM | IC50 [2]: 5.45 µM | IC50 [3]: 10 µM
Compound: CO[C@H]1C=C[C@H]2C/C=C\C[C@H](c3ccc(Br)cc3)OC(=O)C[C@@H]1O2
